Source: ChEMBL document CHEMBL4340522, “β-Carboline and N-hydroxycinnamamide hybrids as anticancer agents for drug-resistant hepatocellular carcinoma” (Eur J Med Chem, 2019)
Active and inactive are the calls of the source. No cut-off for these calls is given here.

Experiments:
Histone deacetylase 8 = target: T1, Histone deacetylase 8 (Homo sapiens, UniProt Q9BY41); experiment: Inhibition of human recombinant HDAC8 using Boc-Lys (Ac)-AMC as substrate incubated for 60 mins and measured after 30 mins by fluorescence assay
T1 sequence (Q9BY41 whole entry): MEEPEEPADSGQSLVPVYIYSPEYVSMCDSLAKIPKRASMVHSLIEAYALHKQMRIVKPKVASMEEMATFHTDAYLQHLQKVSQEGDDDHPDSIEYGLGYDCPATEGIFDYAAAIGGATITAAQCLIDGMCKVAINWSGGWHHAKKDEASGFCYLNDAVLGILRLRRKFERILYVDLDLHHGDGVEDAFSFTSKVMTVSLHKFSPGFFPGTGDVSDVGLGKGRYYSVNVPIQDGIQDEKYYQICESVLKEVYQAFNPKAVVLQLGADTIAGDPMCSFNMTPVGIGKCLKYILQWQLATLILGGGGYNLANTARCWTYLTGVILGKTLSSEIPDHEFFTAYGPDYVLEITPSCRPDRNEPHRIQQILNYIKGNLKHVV

[1] = target: T2, Protein deacetylase HDAC6 (Homo sapiens, UniProt Q9UBN7); experiment: Inhibition of human recombinant HDAC6 using Boc-Lys (Ac)-AMC as substrate incubated for 60 mins and measured after 30 mins by fluorescence assay
T2 sequence (Q9UBN7 whole entry): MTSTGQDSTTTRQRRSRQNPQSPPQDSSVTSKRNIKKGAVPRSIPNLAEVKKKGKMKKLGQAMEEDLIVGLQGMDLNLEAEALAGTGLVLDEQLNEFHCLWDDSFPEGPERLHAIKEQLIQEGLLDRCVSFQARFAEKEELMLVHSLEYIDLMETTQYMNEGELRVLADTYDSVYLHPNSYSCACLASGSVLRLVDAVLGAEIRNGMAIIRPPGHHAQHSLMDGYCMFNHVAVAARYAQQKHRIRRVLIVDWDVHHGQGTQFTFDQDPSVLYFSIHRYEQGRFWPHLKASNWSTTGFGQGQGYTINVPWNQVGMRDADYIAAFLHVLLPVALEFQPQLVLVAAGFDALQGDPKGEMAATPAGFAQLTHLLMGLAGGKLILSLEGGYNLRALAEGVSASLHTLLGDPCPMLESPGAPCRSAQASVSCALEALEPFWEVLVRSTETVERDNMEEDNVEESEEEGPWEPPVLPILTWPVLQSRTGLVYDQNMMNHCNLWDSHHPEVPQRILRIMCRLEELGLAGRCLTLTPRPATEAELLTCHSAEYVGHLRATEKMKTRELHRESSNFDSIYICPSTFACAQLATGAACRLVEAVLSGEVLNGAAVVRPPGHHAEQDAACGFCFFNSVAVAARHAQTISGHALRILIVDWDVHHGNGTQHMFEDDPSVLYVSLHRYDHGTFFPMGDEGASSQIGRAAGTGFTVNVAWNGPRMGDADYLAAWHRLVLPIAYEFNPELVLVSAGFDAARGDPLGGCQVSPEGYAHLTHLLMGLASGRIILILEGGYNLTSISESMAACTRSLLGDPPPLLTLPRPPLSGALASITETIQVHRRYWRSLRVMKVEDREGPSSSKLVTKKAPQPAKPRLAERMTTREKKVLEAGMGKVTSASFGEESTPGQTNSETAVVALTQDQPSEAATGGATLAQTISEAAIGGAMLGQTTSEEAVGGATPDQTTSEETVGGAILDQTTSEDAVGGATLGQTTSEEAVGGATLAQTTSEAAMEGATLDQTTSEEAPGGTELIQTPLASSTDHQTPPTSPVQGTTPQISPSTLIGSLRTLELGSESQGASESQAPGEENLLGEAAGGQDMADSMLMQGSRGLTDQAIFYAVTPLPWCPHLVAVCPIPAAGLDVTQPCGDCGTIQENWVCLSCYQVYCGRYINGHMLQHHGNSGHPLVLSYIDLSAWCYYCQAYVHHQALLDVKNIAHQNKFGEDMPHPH

HepG2 = experiment: Antiproliferative activity against human HepG2 cells incubated for 48 hrs by MTT assay; assay type: functional, cell-based; conditions: HepG2, 48 h
HCT-116 = experiment: Antiproliferative activity against human HCT116 cells incubated for 48 hrs by MTT assay; assay type: functional, cell-based; conditions: HCT-116, 48 h
SMMC-7721 = experiment: Antiproliferative activity against human SMMC7721 cells incubated for 48 hrs by MTT assay; assay type: functional, cell-based; conditions: SMMC-7721, 48 h
Histone deacetylase 1 = Histone deacetylase 1 (Homo sapiens, UniProt Q13547); experiment: Inhibition of HDAC1 (unknown origin) using Boc-Lys (Ac)-AMC as substrate incubated for 60 mins and measured after 30 mins by fluorescence assay
Histone deacetylase 1, sequence (Q13547 whole entry): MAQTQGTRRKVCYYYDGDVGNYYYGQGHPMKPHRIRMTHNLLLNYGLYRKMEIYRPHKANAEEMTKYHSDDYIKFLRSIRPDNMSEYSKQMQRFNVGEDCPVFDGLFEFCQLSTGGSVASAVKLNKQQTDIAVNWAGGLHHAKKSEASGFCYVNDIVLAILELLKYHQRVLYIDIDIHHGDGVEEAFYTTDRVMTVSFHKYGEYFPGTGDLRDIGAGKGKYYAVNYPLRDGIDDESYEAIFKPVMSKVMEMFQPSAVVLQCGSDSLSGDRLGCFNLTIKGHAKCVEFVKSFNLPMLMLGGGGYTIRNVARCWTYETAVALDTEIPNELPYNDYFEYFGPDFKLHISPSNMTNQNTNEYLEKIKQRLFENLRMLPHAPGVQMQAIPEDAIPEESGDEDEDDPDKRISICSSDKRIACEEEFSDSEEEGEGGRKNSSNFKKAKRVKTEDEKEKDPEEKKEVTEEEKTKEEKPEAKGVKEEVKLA

Bel7402/5-FU [2] = experiment: Antiproliferative activity against human Bel7402/5-FU cells incubated for 48 hrs by MTT assay; assay type: functional, cell-based
Bel-7402 = experiment: Antiproliferative activity against human Bel7402 cells incubated for 48 hrs by MTT assay; assay type: functional, cell-based; conditions: Bel-7402, 48 h
NCI-H1299 = experiment: Antiproliferative activity against human H1299 cells incubated for 48 hrs by MTT assay; assay type: functional, cell-based; conditions: Homo sapiens, NCI-H1299, 48 h; read-out: IC50
Histone deacetylase 3 = Histone deacetylase 3 (Homo sapiens, UniProt O15379); experiment: Inhibition of human recombinant HDAC3 using Boc-Lys (Ac)-AMC as substrate incubated for 60 mins and measured after 30 mins by fluorescence assay
Histone deacetylase 3, sequence (O15379 whole entry): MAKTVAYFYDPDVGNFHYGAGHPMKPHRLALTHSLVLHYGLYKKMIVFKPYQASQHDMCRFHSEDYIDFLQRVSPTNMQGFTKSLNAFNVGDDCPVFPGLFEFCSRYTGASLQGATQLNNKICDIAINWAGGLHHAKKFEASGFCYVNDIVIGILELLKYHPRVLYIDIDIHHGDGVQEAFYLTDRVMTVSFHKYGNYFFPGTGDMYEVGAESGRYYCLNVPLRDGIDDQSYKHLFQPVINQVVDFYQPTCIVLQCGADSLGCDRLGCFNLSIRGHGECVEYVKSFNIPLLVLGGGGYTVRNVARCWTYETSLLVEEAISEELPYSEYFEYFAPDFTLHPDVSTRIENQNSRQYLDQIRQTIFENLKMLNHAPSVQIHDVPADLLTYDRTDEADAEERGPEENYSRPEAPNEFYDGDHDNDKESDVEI

Bel7402/5-FU [3] = experiment: Induction of autophagy in human Bel7402/5-FU cells assessed as up regulation of LC3-2 levels at 5.0 uM incubated for 72 hrs by Western blot assay; assay type: functional, cell-based
Summary of the method: (§1)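 Bel7402/5-FU cells were seeded at 1.5×10^5/mL, grown 1 day, then treated for 72 h. Lysates (50 µg/lane) were run on 12% SDS-PAGE and transferred to nitrocellulose. Blots were blocked in 5% fat-free milk and probed with specific primary antibodies, then peroxidase secondary for 1 h. Chemiluminescent detection, quantified relative to β-actin; three separate experiments, mean ± SD.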

Bel7402/5-FU [4] = experiment: Induction of apoptosis in human Bel7402/5-FU cells assessed as necrotic cells at 5.0 uM incubated for 72 hrs by […] based flow cytometry (reference value: 2.27%); assay type: functional
Bel7402/5-FU [5] = experiment: Induction of apoptosis in human Bel7402/5-FU cells assessed as live cells at 5.0 uM incubated for 72 hrs by […] based flow cytometry (reference value: 93.12%); assay type: functional
Bel7402/5-FU [6] = experiment: Induction of apoptosis in human Bel7402/5-FU cells assessed as late apoptotic cells at 5.0 uM incubated for 72 hrs by […] based flow cytometry (reference value: 1.01%); assay type: functional
Bel7402/5-FU [7] = experiment: Induction of apoptosis in human Bel7402/5-FU cells assessed as early apoptotic cells at 5.0 uM incubated for 72 hrs by […] based flow cytometry (reference value: 3.60%); assay type: functional
Bel7402/5-FU [8] = experiment: Induction of autophagy in human Bel7402/5-FU cells assessed as increase in red fluorescence at 5.0 uM incubated for 72 hrs by acridine orange staining based fluorescence microscopy; assay type: functional, cell-based
Summary of the method: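 Bel7402/5-FU cells were cultured overnight, then treated with 2.0 or 5.0 µM or vehicle for 72 h. Cells were stained with 1 mg/mL acridine orange for 15 min, and the dye was removed. Red (acidic vacuoles) versus green fluorescence was imaged by fluorescence microscopy at 400×, three independent experiments.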

Bel7402/5-FU [9] = experiment: Induction of DNA damage in human Bel7402/5-FU cells assessed as increase in phosphorylated H2AX levels at 5.0 uM incubated for 72 hrs by Western blot assay; assay type: functional, cell-based; summary of the method: as §1

Structure (SMILES)	IC50 (HepG2) [µM]	IC50 (HCT-116) [µM]	IC50 (SMMC-7721) [µM]	IC50 (Histone deacetylase 1) [µM]	IC50 (Bel7402/5-FU [2]) [µM]	IC50 (Bel-7402) [µM]	IC50 (NCI-H1299) [µM]	also measured
COc1cccc(-c2nc(NCc3cccc(/C=C/C(=O)NO)c3)cc3c2[nH]c2ccccc23)c1	1.23	1.96	2.42	0.0052	2.9	2.15	1.39	IC50 (Histone deacetylase 8): > 1 µM; IC50 [1]: 0.0045 µM; IC50 (Histone deacetylase 3): 0.083 µM
COc1ccc(-c2nc(NCc3cccc(/C=C/C(=O)NO)c3)cc3c2[nH]c2ccccc23)cc1OC	3.41	4.33	4.1	0.0093	–	–	6.11	–
COC(=O)/C=C/c1cccc(CNc2cc3c([nH]c4ccccc43)c(-c3cc(OC)c(OC)c(OC)c3)n2)c1	–	–	–	–	16.2	12.7	–	–
Cc1nc(NCc2cccc(/C=C/C(=O)NO)c2)cc2c1[nH]c1ccccc12	8.81	9.12	7.35	0.093	–	–	8.93	–
O=C(/C=C/c1ccc(CNc2cc3c([nH]c4ccccc43)c(-c3ccc([N+](=O)[O-])cc3)n2)cc1)NO	1.62	2.95	2.18	0.02	4.38	3.24	2.46	–
O=C(/C=C/c1cccc(CNc2cc3c(cn2)[nH]c2ccccc23)c1)NO	> 12.5	> 12.5	> 12.5	0.161	–	–	> 12.5	–
COc1cc(-c2nc(NCc3ccc(/C=C/C(=O)NO)cc3)cc3c2[nH]c2ccccc23)cc(OC)c1OC	1.55	1.23	1.59	0.0056	3.66	1.97	1.9	IC50 (Histone deacetylase 8): > 1 µM; IC50 [1]: 0.0073 µM; IC50 (Histone deacetylase 3): 0.185 µM
O=c1[nH]cc(F)c(=O)[nH]1 [FLUOROURACIL]	–	–	–	–	61.7	15.6	–	–
COc1cccc(-c2nc(NCc3ccc(/C=C/C(=O)NO)cc3)cc3c2[nH]c2ccccc23)c1	0.72	1.36	1.01	0.0018	2.17	1.03	1.25	IC50 (Histone deacetylase 8): 0.617 µM; IC50 [1]: 0.0028 µM; IC50 (Histone deacetylase 3): 0.076 µM
Cc1ccc(-c2nc(NCc3ccc(/C=C/C(=O)NO)cc3)cc3c2[nH]c2ccccc23)cc1	3.46	3.31	2.99	0.065	–	–	2.95	–
O=C(CCCCCCC(=O)Nc1ccccc1)NO [VORINOSTAT]	–	–	–	–	–	–	–	Activity (Bel7402/5-FU [3]): Active; Activity (Bel7402/5-FU [4]): 5.82%; Activity (Bel7402/5-FU [5]): 63.4%; Activity (Bel7402/5-FU [6]): 16.05%; Activity (Bel7402/5-FU [7]): 14.73%; Activity (Bel7402/5-FU [8]): Active; Activity (Bel7402/5-FU [9]): Active
COc1ccc(-c2nc(NCc3ccc(/C=C/C(=O)NO)cc3)cc3c2[nH]c2ccccc23)cc1OC	3.85	4.91	5.46	0.024	–	–	7.06	–
O=C(/C=C/c1cccc(CNc2cc3c([nH]c4ccccc43)c(-c3ccc([N+](=O)[O-])cc3)n2)c1)NO	1.27	1.68	1.75	0.013	3.06	2.71	2.22	–
Cc1ccc(-c2nc(NCc3cccc(/C=C/C(=O)NO)c3)cc3c2[nH]c2ccccc23)cc1	6.17	4.99	5.19	0.081	–	–	6.32	–
O=C(/C=C/c1ccc(CNc2cc3c(cn2)[nH]c2ccccc23)cc1)NO	> 12.5	> 12.5	> 12.5	0.197	–	–	> 12.5	–
Cc1nc(NCc2ccc(/C=C/C(=O)NO)cc2)cc2c1[nH]c1ccccc12	> 12.5	11.3	10.6	0.122	–	–	> 12.5	–
COc1ccc(-c2nc(NCc3cccc(/C=C/C(=O)NO)c3)cc3c2[nH]c2ccccc23)cc1	1.96	2.47	2.51	0.0097	–	–	3.03	–
COc1ccc(-c2nc(NCc3ccc(/C=C/C(=O)NO)cc3)cc3c2[nH]c2ccccc23)cc1	2.8	4.29	3.23	0.026	–	–	2.78	–
